Experimental data taken from ChEMBL document CHEMBL1811827, “Novel nonsecosteroidal vitamin D3 carboxylic acid analogs for osteoporosis, and SAR analysis” (Bioorg Med Chem, 2011).
Each block holds one molecule with its values, some of them ahead of it.

Experiments:
[1] = molecular target: T1, Vitamin D3 receptor (Homo sapiens) (UniProt P11473); experiment: Agonist activity at human VDR in human MG63 cells assessed as stimulation of VDRE-mediated luciferase reporter gene activity relative to 1,25(OH)2D3; assay type: functional, cell-based; set-up: concentration or dose not given beside the values; conditions: MG-63
T1 sequence (whole entry): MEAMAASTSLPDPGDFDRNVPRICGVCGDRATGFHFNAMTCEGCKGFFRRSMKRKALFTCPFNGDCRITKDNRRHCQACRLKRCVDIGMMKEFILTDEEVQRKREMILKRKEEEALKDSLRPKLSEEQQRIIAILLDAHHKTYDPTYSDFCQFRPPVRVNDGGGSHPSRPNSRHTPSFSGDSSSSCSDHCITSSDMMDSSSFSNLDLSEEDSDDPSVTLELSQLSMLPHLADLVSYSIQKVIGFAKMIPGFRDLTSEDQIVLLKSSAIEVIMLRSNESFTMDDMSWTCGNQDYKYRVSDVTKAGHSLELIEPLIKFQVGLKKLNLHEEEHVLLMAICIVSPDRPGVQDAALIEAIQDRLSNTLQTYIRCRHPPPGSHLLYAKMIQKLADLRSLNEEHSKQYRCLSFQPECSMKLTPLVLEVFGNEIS

[2] = molecular target: T1, Vitamin D3 receptor (Homo sapiens); experiment: Agonist activity at human VDR in human MG63 cells assessed as stimulation of osteocalcin production by enzyme immunoassay relative to 1,25(OH)2D3; assay type: functional, cell-based; set-up: concentration or dose not given beside the values; conditions: MG-63
[3] = Total clearance in Sprague-Dawley rat at 100 ug/kg, iv; assay type: ADME, organism-based; conditions: in vivo, 0.1 mg/kg
How it was run: (§1)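 Rats given 100 µg/kg orally or intravenously; F, T1/2, Cmax, AUCinf, MRT and total clearance derived.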

[4] = Oral bioavailability in Sprague-Dawley rat at 100 ug/kg; assay type: ADME, organism-based; conditions: in vivo, 0.1 mg/kg; how it was run: as §1
[5] = Half life in Sprague-Dawley rat at 100 ug/kg, po; assay type: ADME, organism-based; conditions: in vivo, 0.1 mg/kg; how it was run: as §1
[6] = Half life in Sprague-Dawley rat at 100 ug/kg, iv; assay type: ADME, organism-based; conditions: in vivo, 0.1 mg/kg; how it was run: as §1
[7] = Cmax in Sprague-Dawley rat at 100 ug/kg, po; assay type: ADME, organism-based; set-up: dose 100 ug/kg, route oral; conditions: in vivo, 0.1 mg/kg; how it was run: as §1
[8] = AUC (infinity) in Sprague-Dawley rat at 100 ug/kg, po; assay type: ADME, organism-based; set-up: dose 100 ug/kg, time infinity, route oral; conditions: plasma, 0.1 mg/kg; how it was run: as §1
[9] = AUC (infinity) in Sprague-Dawley rat at 100 ug/kg, iv; assay type: ADME, organism-based; set-up: dose 100 ug/kg, time infinity, route intravenous; conditions: plasma, 0.1 mg/kg; how it was run: as §1
[10] = Mean residence time in Sprague-Dawley rat at 100 ug/kg, po; assay type: ADME, organism-based; conditions: in vivo, 0.1 mg/kg; how it was run: as §1
[11] = Mean residence time in Sprague-Dawley rat at 100 ug/kg, iv; assay type: ADME, organism-based; conditions: in vivo, 0.1 mg/kg; how it was run: as §1
[12] = Total clearance in Sprague-Dawley rat at 100 ug/kg, po; assay type: ADME, organism-based; conditions: in vivo, 0.1 mg/kg; how it was run: as §1
Rattus norvegicus [13] = experiment: Prevention of bone mineral density loss in ovariectomized Sprague-Dawley rat osteoporosis model administered orally once daily for 5 times per week; assay type: functional, organism-based
How it was run: (§2)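 Female Sprague–Dawley rats, 8 weeks old, ovariectomized or sham-operated; from one day post-surgery, OVX groups (n = 8) given 0.22, 0.67 or 2.0 µg/kg orally in MCT vehicle (1 mL/kg), five times per week for 4 weeks. 24 h after last dose, serum calcium by autoanalyzer and distal femur BMD by dual-energy X-ray absorptiometry.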

Rattus norvegicus [14] = experiment: Toxicity in ovariectomized Sprague-Dawley rat osteoporosis model assessed as body weight loss at 2 ug/kg, po administered once daily for 5 times per week; assay type: organism-based; conditions: in vivo, 0.002 mg/kg
Rattus norvegicus [15] = experiment: Toxicity in ovariectomized Sprague-Dawley rat osteoporosis model assessed as induction of hypercalcemia at 2 ug/kg, po administered once daily for 5 times per week; assay type: organism-based; conditions: in vivo, 0.002 mg/kg; how it was run: as §2
Rattus norvegicus [16] = experiment: Toxicity in ovariectomized Sprague-Dawley rat osteoporosis model assessed as body weight loss at […], po administered once daily for 5 times per week; assay type: organism-based; conditions: in vivo
Rattus norvegicus [17] = experiment: Toxicity in ovariectomized Sprague-Dawley rat osteoporosis model assessed as induction of hypercalcemia at […], po administered once daily for 5 times per week; assay type: organism-based; conditions: in vivo

Compound: CCC(CC)(c1ccc(OCCC(=O)O)c(C)c1)c1ccc(OCC(O)C(C)(C)C)c(C)c1 (racemic)
Activity [1]: 6.2% | Activity [2]: 49%

Compound: CCC(CC)(c1ccc(OCCCC(=O)O)c(C)c1)c1ccc(OCC(O)C(C)(C)C)c(C)c1 (racemic)
Activity [1]: 2.6% | Activity [2]: < 13%

Compound: CCC(CC)(c1ccc(OCC(O)C(C)(C)C)c(C)c1)c1ccc(OC[C@@H](O)CCC(=O)O)c(C)c1 (mixture of isomers)
clearance [3]: 1.47 mL/min/kg | inhibition (Rattus norvegicus [13]): Dose-dependent effect | Activity (Rattus norvegicus [14]): Toxic | Activity (Rattus norvegicus [15]): Toxic | Activity (Rattus norvegicus [16]): Non-toxic | Activity (Rattus norvegicus [17]): Non-toxic | Activity [1]: 20% | Activity [2]: 484% | bioavailability [4]: 13% | half-life [5]: 8 h | half-life [6]: 10.6 h | Cmax [7]: 11.6 ng/mL | AUC(0-inf) [8]: 151 ng·h/mL | AUC(0-inf) [9]: 1150 ng·h/mL | MRT [10]: 12.3 h | MRT [11]: 9.2 h | CL/F [12]: 11.5 mL/min/kg

Compound: CCC(CC)(c1ccc(OCC(=O)O)c(C)c1)c1ccc(OCC(O)C(C)(C)C)c(C)c1 (racemic)
Activity [1]: 1.4% | Activity [2]: < 13%

Second part, the molecule after the results:

Activity [1]: 16% | Activity [2]: 168%
Compound: CCC(CC)(c1ccc(CCC(O)C(C)(C)C)c(C)c1)c1ccc(OCCCCCC(=O)O)c(C)c1 (racemic)

Activity [1]: 2.2% | Activity [2]: 9.3%
Compound: CCC(CC)(c1ccc(CCC(O)C(C)(C)C)c(C)c1)c1ccc(OCCCCCCC(=O)O)c(C)c1 (racemic)

clearance [3]: 50.9 mL/min/kg | Activity [1]: 19% | Activity [2]: 205% | bioavailability [4]: 33% | half-life [5]: 3.1 h | half-life [6]: 1.3 h | Cmax [7]: 3.6 ng/mL | AUC(0-inf) [8]: 10.9 ng·h/mL | AUC(0-inf) [9]: 32.9 ng·h/mL | MRT [10]: 3.8 h | MRT [11]: 0.5 h | CL/F [12]: 156 mL/min/kg
Compound: CCC(CC)(c1ccc(OCCCCC(=O)O)c(C)c1)c1ccc(OCC(O)C(C)(C)C)c(C)c1 (racemic)

Activity [1]: 52% | Activity [2]: 68%
Compound: CCC(CC)(c1ccc(CCC(O)C(C)(C)C)c(C)c1)c1ccc(OC[C@@H](O)CCC(=O)O)c(C)c1 (mixture of isomers)

Activity [1]: 31% | Activity [2]: 368%
Compound: CCC(CC)(c1ccc(CCC(O)C(C)(C)C)c(C)c1)c1ccc(OCCCCC(=O)O)c(C)c1 (racemic)
